Experimental data as given in ChEMBL document CHEMBL1133688, “Hunting the emesis and efficacy targets of PDE4 inhibitors: identification of the photoaffinity probe 8-(3-azidophenyl)-6- [(4-iodo-1H-1-imidazolyl)methyl]quinoline (APIIMQ)” (J Med Chem, 2000).

Assays:
[1] = target: 3',5'-cyclic-AMP phosphodiesterase 4A (Homo sapiens, UniProt P27815); assay: Inhibition of recombinant human PDE4A expressed in Sf9 cells
Method in brief: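 Inhibition of the purified enzyme's catalytic activity (cAMP hydrolysis) was measured, and IC50 was derived.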

[2] = species on record: Cavia porcellus; assay: Bronchoconstriction effect in ovalbumin-induced guinea pig model; type: functional
[3] = species on record: Homo sapiens; assay: Inhibition of LPS-induced TNF-alpha secretion in human whole blood; type: functional

Chain of 3',5'-cyclic-AMP phosphodiesterase 4A (P27815 whole entry): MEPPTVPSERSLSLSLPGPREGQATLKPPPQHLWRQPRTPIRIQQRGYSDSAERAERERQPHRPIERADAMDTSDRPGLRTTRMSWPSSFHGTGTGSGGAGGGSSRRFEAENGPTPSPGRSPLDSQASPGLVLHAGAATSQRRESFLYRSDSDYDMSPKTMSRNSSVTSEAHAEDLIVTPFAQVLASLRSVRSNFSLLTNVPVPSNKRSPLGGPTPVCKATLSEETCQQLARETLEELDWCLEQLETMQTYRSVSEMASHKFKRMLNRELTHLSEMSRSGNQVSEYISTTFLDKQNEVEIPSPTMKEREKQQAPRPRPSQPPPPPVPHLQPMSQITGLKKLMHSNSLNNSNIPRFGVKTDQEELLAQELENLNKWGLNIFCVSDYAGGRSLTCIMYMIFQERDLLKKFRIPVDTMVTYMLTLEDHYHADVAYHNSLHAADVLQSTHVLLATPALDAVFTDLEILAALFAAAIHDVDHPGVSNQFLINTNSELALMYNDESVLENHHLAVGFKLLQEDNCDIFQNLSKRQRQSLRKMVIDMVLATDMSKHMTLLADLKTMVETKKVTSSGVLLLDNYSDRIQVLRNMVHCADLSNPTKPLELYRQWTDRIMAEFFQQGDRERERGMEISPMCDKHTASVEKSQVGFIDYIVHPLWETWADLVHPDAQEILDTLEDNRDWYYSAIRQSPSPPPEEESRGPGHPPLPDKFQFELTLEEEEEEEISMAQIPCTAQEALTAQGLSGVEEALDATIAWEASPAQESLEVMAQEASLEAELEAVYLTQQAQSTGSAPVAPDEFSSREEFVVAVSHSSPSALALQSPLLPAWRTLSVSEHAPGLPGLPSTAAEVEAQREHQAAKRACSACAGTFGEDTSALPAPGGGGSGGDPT

| Structure (SMILES) | IC50 [1] | other results |
| --- | --- | --- |
| O=C(c1ccccc1)c1cc(-c2cccc(I)c2)c2ncccc2c1 | 15 nM | – |
| [N-]=[N+]=Nc1cc(-c2cccc(I)c2)c2ncccc2c1 | 28 nM | – |
| COc1ccc(C2CC(=O)N(Cc3cc(I)cc(C4(C(F)(F)F)N=N4)c3)C2)cc1OC1CCCC1 (centres undefined) | 35 nM | – |
| [N-]=[N+]=Nc1ccc(I)c(-c2cc(Cc3ccncc3)cc3cccnc23)c1 | 3.3 nM | – |
| O=[N+]([O-])c1cccc(-c2cc(Cc3ccncc3)cc3cccnc23)c1 | 0.07 nM | – |
| [N-]=[N+]=Nc1cccc(-c2cc(I)cc3cccnc23)c1 | 2.7 nM | – |
| O=c1c2c(ncn2Cc2ccccc2)c2cccnc2n1-c1ccccc1 | 0.6 nM | – |
| [N-]=[N+]=Nc1cccc(-c2cc(Cc3ccncc3)cc3cccnc23)c1 | 0.2 nM | – |
| O=c1c2c(ncn2Cc2cc(I)cc(C3(C(F)(F)F)N=N3)c2)c2cccnc2n1-c1ccccc1 | 250 nM | – |
| [N-]=[N+]=Nc1cccc(-c2cc(Cn3cnc(I)c3)cc3cccnc23)c1 | 0.4 nM | ED50 [2]: 0.3 mg/kg; IC50 [3]: 2000 nM |
| c1ccc(-c2cc(Cn3ccnc3)cc3cccnc23)cc1 | 9 nM | – |
| COc1ccc([C@H](Cc2ccncc2)c2ccccc2)cc1OC1CCCC1 [CDP840] | – | Ki [1]: 4 nM |
